From ChEMBL document CHEMBL1123760, “Synthesis and oral antifungal activity of novel azolylpropanolones and related compounds” (1987)
In brackets after ≈: the same amount, converted by molar mass.

Legend:
Type in all cases: functional
[1] = tested on: Mus musculus; assay: Ratio of in vivo number of survivors / total infected; set-up: reference not given here
[2] = tested on: Trichophyton benhamiae; assay: In vitro antifungal activity against Trichophyton asteroides
Method in brief: (§1)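 Broth microdilution MIC in Sabouraud's glucose broth; final inocula 1 × 10^5 cells/mL (yeast) or 1 × 10^5 conidia/mL (mold and dermatophyte).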

[3] = tested on: Aspergillus fumigatus; assay: In vitro antifungal activity against Aspergillus fumigatus; method in brief: as §1
[4] = tested on: Candida albicans; assay: In vitro antifungal activity against Candida albicans; method in brief: as §1
[5] = tested on: Candida albicans; assay: Minimum effective concentration for inhibition of pseudomycelium formation in Candida albicans; conditions: for minimal effective concentration: Candida albicans, read-out: MEC
Method in brief: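 C. albicans KE-2 (clinical isolate) at a final 1 × 10^6 yeast cells/mL in EMEM with 20% calf serum; compounds diluted by the same microtiter system as for MICs. After incubation, wells were Giemsa-stained (5% in phosphate buffer) and read by microscope. MEC is the lowest concentration preventing typical pseudomycelium formation.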

[6] = Trichophyton benhamiae, read-out: MIC
[7] = Aspergillus fumigatus, read-out: MIC
[8] = Candida albicans, read-out: MIC

| MIC [2, 6] [µg/mL] | MIC [3, 7] [µg/mL] | MIC [4, 8] [µg/mL] | MIC [2] [µg/mL] | Compound | No. of survivors [1] | minimal effective concentration [5] [µg/mL] | MIC [3] [µg/mL] | MIC [4] [µg/mL] | MEC [5] [µg/mL] |
| --- | --- | --- | --- | --- | --- | --- | --- | --- | --- |
| – | > 100 | > 100 | 25 (≈ 58.9 µM) | O=C1O[C@H](c2ccc(Cl)cc2)[C@](Cn2cncn2)(c2ccc(Cl)cc2Cl)O1 (relative stereo) | – | – | – | – | >20 |
| 0.1 (≈ 0.243 µM) | 0.2 (≈ 0.487 µM) | 50 (≈ 122 µM) | – | Clc1ccc([C@H]2OCO[C@]2(Cn2cncn2)c2ccc(Cl)cc2Cl)cc1 | – | 0.02 | – | – | – |
| > 100 | > 100 | > 100 | – | O=C(c1ccc(F)cc1)C(O)(Cn1cnnc1)c1ccc(Cl)cc1Cl (stereo not drawn) | – | > 20 | – | – | – |
| – | – | > 100 | 0.1 (≈ 0.251 µM) | OC(c1ccc(Cl)cc1)C(O)(Cn1cncn1)c1ccc(Cl)cc1Cl (stereo in doubt; 108) | – | – | 25 (≈ 62.7 µM) | – | 0.04 |
| 0.2 (≈ 0.476 µM) | > 100 | > 100 | – | CCCCC(O)(c1ccccc1)C(O)(Cn1cncn1)c1ccc(Cl)cc1Cl (stereo not drawn) | – | 2.5 | – | – | – |
| 0.2 (≈ 0.471 µM) | > 100 | > 100 | – | O=C1O[C@H](c2ccc(Cl)cc2)[C@@](Cn2cncn2)(c2ccc(Cl)cc2Cl)O1 (stereo in doubt; 115) | – | 0.04 | – | – | – |
| 0.8 (≈ 2.72 µM) | 50 (≈ 170 µM) | > 100 | – | CCCC(O)(Cn1cncn1)C(=O)c1ccc(Cl)cc1 (stereo not drawn) | – | 0.31 | – | – | – |
| 0.4 (≈ 0.99 µM) | 50 (≈ 124 µM) | > 100 | – | CCCCC(O)(c1ccc(F)cc1)C(O)(Cn1cncn1)c1ccccc1Cl (stereo in doubt; 189) | – | – | – | – | 20 |
| 1.6 (≈ 5.16 µM) | 50 (≈ 161 µM) | > 100 | – | CC(C)C(O)(Cn1cncn1)C(C)(O)c1ccc(Cl)cc1 (stereo not drawn) | – | 5 | – | – | – |
| 0.79 (≈ 2.4 µM) | > 100 | 100 (≈ 304 µM) | – | O=C(c1ccc(F)cc1)C(O)(Cn1cncn1)c1ccc(F)cc1 (stereo not drawn) | – | 10 | – | – | – |
| 0.4 (≈ 1.3 µM) | 50 (≈ 162 µM) | > 100 | – | CCCCC(O)(Cn1cncn1)C(=O)c1ccccc1Cl (stereo not drawn) | – | 0.63 | – | – | – |
| 1.6 (≈ 4.43 µM) | > 100 | > 100 | – | CC(O)(c1ccc(Cl)cc1)C(O)(Cn1ccnc1)c1ccc(F)cc1 (stereo not drawn) | – | 10 | – | – | – |
| – | > 100 | > 100 | 6.3 (≈ 21.3 µM) | CCCC(O)C(O)(Cn1cncn1)c1ccc(Cl)cc1 (stereo in doubt; 107) | – | 0.16 | – | – | – |
| > 100 | > 100 | > 100 | – | OC(Cc1ccc(Cl)cc1)(c1ccc(F)cc1)C(O)(Cn1cncn1)c1ccc(Cl)cc1 (stereo not drawn) | – | 20 | – | – | – |
| 0.4 (≈ 1.11 µM) | > 100 | > 100 | – | CC(O)(c1ccc(Cl)cc1)C(O)(Cn1cncn1)c1ccc(F)cc1 (stereo not drawn) | – | 2.5 | – | – | – |
| 1.6 (≈ 5.09 µM) | > 100 | > 100 | – | CCC(O)(Cn1cncn1)C(=O)c1ccc(Cl)cc1Cl (stereo not drawn) | – | 20 | – | – | – |
| 50 (≈ 102 µM) | > 100 | > 100 | – | OC(Cc1ccc(Cl)cc1)(c1ccccc1)C(O)(Cn1cncn1)c1ccc(Cl)cc1Cl (stereo not drawn) | – | 20 | – | – | – |
| – | > 100 | 50 (≈ 132 µM) | 0.8 (≈ 2.11 µM) | CC(O)(c1ccc(Cl)cc1)C(O)(Cn1cncn1)c1ccc(Cl)cc1 (stereo in doubt; 194) | – | – | – | – | 2.5 |
| 0.2 (≈ 0.532 µM) | 12.5 (≈ 33.2 µM) | > 100 | – | Clc1ccc([C@H]2OCO[C@]2(Cn2cncn2)c2ccccc2)c(Cl)c1 | – | 0.63 | – | – | – |
| 0.1 (≈ 0.29 µM) | 50 (≈ 145 µM) | > 100 | – | CC(C)C(C)(O)C(O)(Cn1cncn1)c1ccc(Cl)cc1Cl (stereo in doubt; 169) | – | 0.08 | – | – | – |
| 1.6 (≈ 4.88 µM) | > 100 | > 100 | – | O=C(c1ccccc1)C(O)(Cn1cncn1)c1ccccc1Cl (stereo not drawn) | – | 2.5 | – | – | – |
| 0.8 (≈ 1.72 µM) | > 100 | > 100 | – | OC(Cn1cncn1)(c1ccc(Cl)cc1Cl)C(O)(c1ccc(F)cc1)c1cccs1 (stereo not drawn) | – | 5 | – | – | – |
| > 100 | > 100 | > 100 | – | O=C(c1ccc(Cl)cc1Cl)C(O)(Cn1cnnc1)c1ccc(Cl)cc1 (stereo not drawn) | – | > 20 | – | – | – |
| 0.1 (≈ 0.262 µM) | > 100 | > 100 | – | OC(c1ccc(Cl)cc1Cl)C(O)(Cn1cncn1)c1ccc(F)cc1 (stereo not drawn) | – | 0.31 | – | – | – |
| 0.1 (≈ 0.303 µM) | 50 (≈ 151 µM) | > 100 | – | CC(C)C(O)C(O)(Cn1cncn1)c1ccc(Cl)cc1Cl (stereo not drawn) | – | 0.04 | – | – | – |
| > 100 | > 100 | > 100 | – | O=C(c1ccc(F)cc1)C(O)(Cn1cnnc1)c1ccc(F)cc1 (stereo not drawn) | – | > 20 | – | – | – |
| 0.4 (≈ 1.11 µM) | > 100 | > 100 | – | CC(O)(c1ccc(F)cc1)C(O)(Cn1ccnc1)c1ccc(Cl)cc1 (stereo not drawn) | – | 2.5 | – | – | – |
| – | – | – | 0.1 (≈ 0.242 µM) | CC(O)(c1ccc(Cl)cc1)C(O)(Cn1cncn1)c1ccc(Cl)cc1Cl (stereo in doubt; 176) | – | – | 50 (≈ 121 µM) | 50 (≈ 121 µM) | 0.63 |
| – | > 100 | > 100 | 0.8 (≈ 2.7 µM) | CC(C)C(O)C(O)(Cn1cncn1)c1ccc(Cl)cc1 (stereo in doubt; 100) | – | – | – | – | 0.16 |

| Compound | MIC [2, 6] [µg/mL] | MIC [3, 7] [µg/mL] | MIC [4, 8] [µg/mL] | MIC [2] [µg/mL] | No. of survivors [1] | minimal effective concentration [5] [µg/mL] | MIC [3] [µg/mL] | MIC [4] [µg/mL] | MEC [5] [µg/mL] |
| --- | --- | --- | --- | --- | --- | --- | --- | --- | --- |
| O=C(C1CCCC1)C(O)(Cn1cncn1)c1ccc(Cl)cc1Cl (stereo not drawn) | 0.1 (≈ 0.282 µM) | > 100 | 50 (≈ 141 µM) | – | 0 | 0.02 | – | – | – |
| O=S1O[C@H](c2ccc(Cl)cc2Cl)[C@](Cn2cncn2)(c2ccc(Cl)cc2)O1 (stereo partly drawn) | 0.1 (≈ 0.225 µM) | > 100 | 100 (≈ 225 µM) | – | 7 | 0.02 | – | – | – |
| CC(C)C(=O)C(O)(Cn1ccnc1)c1ccc(Cl)cc1Cl (stereo not drawn) | 0.1 (≈ 0.306 µM) | > 100 | > 100 | – | 1 | 0.04 | – | – | – |
| O=C(c1ccccc1F)C(O)(Cn1cncn1)c1ccc(Cl)cc1Cl (stereo not drawn) | 0.1 (≈ 0.263 µM) | > 100 | 100 (≈ 263 µM) | – | 7 | 0.04 | – | – | – |
| CC(C)(C)C(=O)C(O)(Cn1cncn1)c1ccc(Cl)cc1Cl (stereo not drawn) | 0.1 (≈ 0.292 µM) | > 100 | > 100 | – | 7 | 0.04 | – | – | – |
| O=S1O[C@H](c2ccc(F)cc2)[C@](Cn2cncn2)(c2ccc(Cl)cc2Cl)O1 (stereo partly drawn) | 0.1 (≈ 0.233 µM) | > 100 | > 100 | – | 0 | 0.04 | – | – | – |
| O=C(c1ccc(F)cc1)C(O)(Cn1cncn1)c1ccc(Cl)cc1Cl (stereo not drawn) | 0.1 (≈ 0.263 µM) | > 100 | > 100 | – | 2 | 1.25 | – | – | – |
| OC(c1ccccc1Cl)C(O)(Cn1cncn1)c1ccccc1Cl (stereo not drawn) | 0.1 (≈ 0.275 µM) | 6.3 (≈ 17.3 µM) | 100 (≈ 275 µM) | – | 2 | 0.08 | – | – | – |
| CCCCC(=O)C(O)(Cn1ccnc1)c1ccc(Cl)cc1Cl (stereo not drawn) | 0.1 (≈ 0.293 µM) | > 100 | > 100 | – | 0 | 0.04 | – | – | – |
| O=C(c1ccccc1Cl)C(O)(Cn1cncn1)c1ccc(F)cc1 (stereo not drawn) | 0.4 (≈ 1.16 µM) | > 100 | 100 (≈ 289 µM) | – | 0 | 10 | – | – | – |
| O=C(c1ccc(Cl)cc1)C(O)(Cn1cncn1)C1CCCC1 (stereo not drawn) | 0.1 (≈ 0.313 µM) | 50 (≈ 156 µM) | 100 (≈ 313 µM) | – | 1 | 0.16 | – | – | – |
| Clc1ccc([C@@]2(Cn3cncn3)OCO[C@@H]2c2ccc(Cl)cc2Cl)cc1 | 0.1 (≈ 0.243 µM) | > 100 | > 100 | – | 0 | 0.31 | – | – | – |
| O=C(c1ccc(Cl)cc1)C(O)(Cn1cncn1)c1ccc(Cl)cc1Cl (stereo not drawn) | 0.1 (≈ 0.252 µM) | > 100 | > 100 | – | 7 | 1.25 | – | – | – |
| O=S1O[C@H](c2ccc(Cl)cc2Cl)[C@@](Cn2cncn2)(c2ccc(Cl)cc2)O1 (stereo partly drawn) | 0.1 (≈ 0.225 µM) | > 100 | 100 (≈ 225 µM) | – | 5 | 0.08 | – | – | – |
| O=C(c1ccccc1Cl)C(O)(Cn1cncn1)c1ccc(Cl)cc1 (stereo not drawn) | 0.4 (≈ 1.1 µM) | > 100 | > 100 | – | 0 | > 20 | – | – | – |
| CC(O)(c1ccc(F)cc1)C(O)(Cn1cncn1)c1ccc(Cl)cc1 (stereo in doubt; 162) | – | – | – | 0.1 (≈ 0.276 µM) | 8 | – | 100 (≈ 276 µM) | >100 | 0.08 |
| CCCCC(O)(Cn1cncn1)C(=O)c1ccc(Cl)cc1 (stereo not drawn) | 0.2 (≈ 0.65 µM) | 100 (≈ 325 µM) | 100 (≈ 325 µM) | – | 2 | 0.31 | – | – | – |
| CC(O)(c1ccc(F)cc1)C(O)(Cn1cncn1)c1ccc(F)cc1 (stereo in doubt; 160) | – | – | – | 0.1 (≈ 0.29 µM) | 2 | – | 25 (≈ 72.4 µM) | – | 0.16 |
| CC(O)(c1ccc(F)cc1)C(O)(Cn1cncn1)c1ccc(F)cc1 (stereo in doubt; 161) | 0.2 (≈ 0.579 µM) | – | > 100 | – | – | – | 100 (≈ 290 µM) | – | 2.5 |
| OC(c1ccc(F)cc1)C(O)(Cn1cncn1)c1ccc(Cl)cc1Cl (stereo in doubt; 105) | – | – | – | 25 (≈ 65.4 µM) | – | – | >100 | >100 | 5 |
